# Laboratory results: ChEMBL document CHEMBL2434886, “Development of 3,4-dihydroisoquinolin-1(2H)-one derivatives for the Positron Emission Tomography (PET) imaging of σ₂ receptors” (Eur J Med Chem, 2013)
# pEC50, pKi: −log10 of the molar value.
# Legend:
# Bone = experiment: Drug uptake in bone of Wistar rat at 47 MBq, iv up to 90 mins by PET analysis; format: ADME, organism-based, Bone element; conditions: in vivo, 1.5 h
# How it was run: (§1)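 Male Wistar rat under isoflurane given 47 MBq (0.8 nmol) [18F]-tracer via tail vein. Head scanned 0–90 min by list-mode PET, then CT. Blocking rat received 1 mg/kg haloperidol iv just before tracer (34 MBq). 2D-OSEM reconstruction with no attenuation correction. ROI analysis gives SUV (Bq/cm3 per injected Bq/g).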
# Cerebellum [1] = experiment: Drug uptake in cerebellum of Wistar rat at 47 MBq, iv up to 90 mins by PET analysis in presence of haloperidol; format: ADME, organism-based; conditions: in vivo, 1.5 h
# [2] = Drug uptake in olfactory of Wistar rat at 47 MBq, iv up to 90 mins by PET analysis in presence of haloperidol; format: ADME, organism-based; conditions: in vivo, 1.5 h
# Cerebral cortex [3] = experiment: Drug uptake in cerebral cortex of Wistar rat at 47 MBq, iv up to 90 mins by PET analysis in presence of haloperidol; format: ADME, organism-based; conditions: in vivo, 1.5 h
# Cerebellum [4] = experiment: Drug uptake in cerebellum of Wistar rat at 47 MBq, iv up to 90 mins by PET analysis; format: ADME, organism-based; conditions: in vivo, 1.5 h; how it was run: as §1
# [5] = Drug uptake in olfactory of Wistar rat at 47 MBq, iv up to 90 mins by PET analysis; format: ADME, organism-based; conditions: in vivo, 1.5 h; how it was run: as §1
# Cerebral cortex [6] = experiment: Drug uptake in cerebral cortex of Wistar rat at 47 MBq, iv up to 90 mins by PET analysis; format: ADME, organism-based; conditions: in vivo, 1.5 h; how it was run: as §1
# Brain [7] = experiment: Drug uptake in Wistar rat brain slices after 45 mins by autoradiography in presence of 0.9 uM of unlabelled 2-(3-(6,7-Dimethoxy-3,4-dihydroisoquinolin-2(1H)-yl)propyl)-5-(2-fluoroethoxy)-3,4-dihydroisoquinolin-1(2H)-one; format: ADME, tissue-based
# How it was run: (§2)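 Horizontal 20 µm cryosections of male Wistar rat brain, thawed 30 min, pre-incubated 10 min at 4 °C in 50 mM Tris-HCl pH 7.4. Incubated 45 min at rt with 9 nM [18F]-tracer in Tris-HCl/1% BSA (n = 4), alone or with blocker. Washed, air-dried, phosphor-imaged after 15 min exposure.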
# Brain [8] = experiment: Drug uptake in Wistar rat brain slices after 45 mins by autoradiography in presence of 90 uM of haloperidol; format: ADME, tissue-based; how it was run: as §2
# Cerebellum [9] = experiment: Drug uptake in Wistar rat cerebellum after 45 mins by autoradiography; format: ADME, tissue-based; how it was run: as §2
# Cerebral cortex [10] = experiment: Drug uptake in Wistar rat cerebral cortex after 45 mins by autoradiography; format: ADME, tissue-based; how it was run: as §2
# Hippocampus = experiment: Drug uptake in Wistar rat hippocampus after 45 mins by autoradiography; format: ADME, tissue-based; how it was run: as §2
# [11] = Selectivity ratio of Ki for sigma 1 receptor in guinea pig brain membranes without cerebellum to Ki for sigma 2 receptor in Wistar Hannover rat liver membranes; format: cell membranes; conditions: Membrane
# [12] = Displacement of [3H]-DTG from sigma 2 receptor in Wistar Hannover rat liver membranes; format: cell membranes, Membrane
# [13] = molecular target: Sigma non-opioid intracellular receptor 1 (Cavia porcellus, UniProt Q60492); experiment: Displacement of (+)-[3H]-pentazocine from sigma 1 receptor in Dunkin guinea pig brain membranes without cerebellum; format: cell membranes, Membrane
# Chain of Sigma non-opioid intracellular receptor 1 (Q60492 whole entry): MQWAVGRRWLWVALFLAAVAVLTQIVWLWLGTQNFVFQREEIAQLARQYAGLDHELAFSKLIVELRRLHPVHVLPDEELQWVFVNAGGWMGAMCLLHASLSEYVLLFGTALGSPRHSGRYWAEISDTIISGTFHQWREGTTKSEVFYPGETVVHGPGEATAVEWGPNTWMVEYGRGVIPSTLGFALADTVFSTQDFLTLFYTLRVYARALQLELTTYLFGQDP
# Caco-2 = experiment: Efflux ratio of apparent permeability from apical to basolateral side over basolateral to apical side in human Caco2 cells at 1 to 100 uM after 120 mins; format: ADME, cell-based; conditions: caco-2, 2 h
# [14] = molecular target: ATP-dependent translocase ABCB1 (Homo sapiens, UniProt P08183); experiment: Activity at human MDR1 expressed in MDCK cells assessed as Calcein-AM uptake after 30 mins by fluorescence assay; format: ADME, cell-based
# Chain of ATP-dependent translocase ABCB1 (P08183 whole entry): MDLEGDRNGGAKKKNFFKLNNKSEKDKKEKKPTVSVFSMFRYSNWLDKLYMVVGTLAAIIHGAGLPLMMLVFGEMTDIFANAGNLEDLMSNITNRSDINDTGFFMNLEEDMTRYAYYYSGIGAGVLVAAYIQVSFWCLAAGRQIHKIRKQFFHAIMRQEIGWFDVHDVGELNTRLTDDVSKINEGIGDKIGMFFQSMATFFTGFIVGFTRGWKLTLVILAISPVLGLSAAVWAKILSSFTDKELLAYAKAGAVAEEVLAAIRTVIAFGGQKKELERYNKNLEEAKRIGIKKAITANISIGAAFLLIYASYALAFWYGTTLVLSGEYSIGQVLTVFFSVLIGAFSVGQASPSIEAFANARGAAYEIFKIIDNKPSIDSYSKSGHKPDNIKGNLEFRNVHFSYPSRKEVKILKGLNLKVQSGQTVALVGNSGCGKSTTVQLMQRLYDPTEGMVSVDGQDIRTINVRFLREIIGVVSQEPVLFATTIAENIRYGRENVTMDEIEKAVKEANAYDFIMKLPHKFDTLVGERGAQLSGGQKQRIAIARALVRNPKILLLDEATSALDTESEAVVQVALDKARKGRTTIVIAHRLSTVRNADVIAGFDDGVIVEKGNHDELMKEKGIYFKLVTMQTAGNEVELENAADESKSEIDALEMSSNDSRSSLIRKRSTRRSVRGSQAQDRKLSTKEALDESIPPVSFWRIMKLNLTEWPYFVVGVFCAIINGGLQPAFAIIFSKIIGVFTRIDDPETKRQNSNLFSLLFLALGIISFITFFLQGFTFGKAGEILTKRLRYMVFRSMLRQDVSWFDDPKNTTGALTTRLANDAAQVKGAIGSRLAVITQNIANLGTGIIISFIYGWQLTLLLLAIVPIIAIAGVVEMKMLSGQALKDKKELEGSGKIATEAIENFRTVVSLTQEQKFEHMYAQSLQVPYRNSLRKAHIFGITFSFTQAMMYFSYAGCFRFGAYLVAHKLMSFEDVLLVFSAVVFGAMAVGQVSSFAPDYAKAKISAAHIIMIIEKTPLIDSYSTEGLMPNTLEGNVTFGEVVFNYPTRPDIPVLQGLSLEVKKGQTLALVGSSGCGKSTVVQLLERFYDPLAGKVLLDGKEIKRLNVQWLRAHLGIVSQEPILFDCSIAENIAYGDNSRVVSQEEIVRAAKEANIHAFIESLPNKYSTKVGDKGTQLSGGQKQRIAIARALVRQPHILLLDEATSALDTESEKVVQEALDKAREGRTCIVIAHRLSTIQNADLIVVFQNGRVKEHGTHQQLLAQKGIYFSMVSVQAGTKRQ
# How it was run: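 P-gp interaction measured with the Calcein-AM assay in MDCK-MDR1 cells, which overexpress P-gp.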
# [15] = molecular target: T1, Adrenergic receptor alpha-1 (Rattus norvegicus, UniProt P15823+P23944+P43140); experiment: Displacement of [3H]-prazosin from alpha1 adrenoceptor in Wistar Hannover rat cerebral cortex membranes after 50 mins; format: cell membranes, Membrane
# T1 sequence (P15823 whole entry): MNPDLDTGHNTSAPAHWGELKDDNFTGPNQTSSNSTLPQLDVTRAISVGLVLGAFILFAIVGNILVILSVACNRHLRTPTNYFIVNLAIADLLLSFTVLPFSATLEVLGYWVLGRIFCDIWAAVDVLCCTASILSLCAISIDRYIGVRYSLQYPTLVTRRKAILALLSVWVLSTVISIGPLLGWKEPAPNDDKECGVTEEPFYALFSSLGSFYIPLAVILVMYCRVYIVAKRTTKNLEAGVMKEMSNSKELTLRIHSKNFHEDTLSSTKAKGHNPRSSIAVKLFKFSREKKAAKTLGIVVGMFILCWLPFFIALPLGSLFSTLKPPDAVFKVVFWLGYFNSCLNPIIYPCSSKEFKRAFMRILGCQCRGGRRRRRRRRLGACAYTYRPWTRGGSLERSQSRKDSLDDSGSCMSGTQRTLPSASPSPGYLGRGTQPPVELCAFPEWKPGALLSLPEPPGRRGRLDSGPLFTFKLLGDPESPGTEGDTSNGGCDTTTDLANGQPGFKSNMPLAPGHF
# T1 sequence (P23944 whole entry): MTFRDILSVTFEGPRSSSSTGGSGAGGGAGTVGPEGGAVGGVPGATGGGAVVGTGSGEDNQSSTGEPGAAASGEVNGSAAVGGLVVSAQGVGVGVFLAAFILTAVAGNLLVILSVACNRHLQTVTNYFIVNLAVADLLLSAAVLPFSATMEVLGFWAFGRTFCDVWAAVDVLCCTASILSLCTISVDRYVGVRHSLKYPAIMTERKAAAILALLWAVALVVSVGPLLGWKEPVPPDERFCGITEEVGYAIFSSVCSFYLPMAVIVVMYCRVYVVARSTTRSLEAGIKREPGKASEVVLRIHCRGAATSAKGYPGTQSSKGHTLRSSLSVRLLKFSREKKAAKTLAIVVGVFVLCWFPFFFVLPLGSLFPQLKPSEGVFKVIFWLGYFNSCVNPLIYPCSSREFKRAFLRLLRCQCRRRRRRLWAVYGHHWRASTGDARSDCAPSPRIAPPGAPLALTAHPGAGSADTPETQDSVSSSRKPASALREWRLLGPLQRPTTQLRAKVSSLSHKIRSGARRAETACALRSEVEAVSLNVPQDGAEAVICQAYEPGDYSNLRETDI
# T1 sequence (P43140 whole entry): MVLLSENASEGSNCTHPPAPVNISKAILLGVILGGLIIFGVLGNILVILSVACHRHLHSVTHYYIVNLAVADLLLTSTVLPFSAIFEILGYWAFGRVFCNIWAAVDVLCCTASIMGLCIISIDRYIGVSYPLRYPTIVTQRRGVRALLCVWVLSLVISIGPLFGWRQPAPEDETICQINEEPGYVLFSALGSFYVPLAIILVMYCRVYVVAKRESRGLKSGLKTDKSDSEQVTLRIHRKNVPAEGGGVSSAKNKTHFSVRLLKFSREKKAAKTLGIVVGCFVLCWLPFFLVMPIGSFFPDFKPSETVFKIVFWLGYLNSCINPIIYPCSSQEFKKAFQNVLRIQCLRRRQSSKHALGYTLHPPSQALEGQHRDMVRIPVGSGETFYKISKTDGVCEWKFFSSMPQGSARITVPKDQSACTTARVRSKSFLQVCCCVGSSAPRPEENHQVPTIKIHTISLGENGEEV
# How it was run: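 Rat cerebral cortex membranes ([…]) with 1 nM [3H]-prazosin in 50 mM Tris-HCl pH 7.4, 120 mM NaCl, 5 mM KCl, 5 mM CaCl2, 1 mM MgCl2, plus varied drug concentrations. Incubated 50 min at 25 °C, filtered on PEI-soaked GF/C. Nonspecific binding with 10 phentolamine.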
# [16] = molecular target: T2, 5-hydroxytryptamine receptor 1A (Homo sapiens, UniProt P08908); experiment: Displacement of [3H]-8-OH-DPAT from human recombinant 5-HT1A receptor expressed in HEK293-EBNA cells after 120 mins; format: cell-based
# T2 sequence (P08908 whole entry): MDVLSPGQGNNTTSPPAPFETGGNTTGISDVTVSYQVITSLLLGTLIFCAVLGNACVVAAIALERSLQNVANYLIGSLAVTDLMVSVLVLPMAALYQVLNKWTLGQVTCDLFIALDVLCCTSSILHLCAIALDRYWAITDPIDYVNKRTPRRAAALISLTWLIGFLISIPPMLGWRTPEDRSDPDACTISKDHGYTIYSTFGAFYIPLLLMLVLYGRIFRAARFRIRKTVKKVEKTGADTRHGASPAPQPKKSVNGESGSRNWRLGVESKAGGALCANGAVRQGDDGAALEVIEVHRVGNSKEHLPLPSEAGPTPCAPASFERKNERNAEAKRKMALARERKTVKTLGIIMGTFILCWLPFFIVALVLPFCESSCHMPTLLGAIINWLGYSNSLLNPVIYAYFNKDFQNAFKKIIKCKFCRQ
# How it was run: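 HEK293-EBNA membranes ([…] protein) stably expressing human 5-HT1A, 1.0 nM [3H]-8-OH-DPAT, test compound 0.1 nM to 10 mM. Buffer 50 mM Tris-HCl pH 7.4, 5 mM MgSO4. Incubated 120 min at 37 °C, filtered on PEI-soaked GF/C. Nonspecific binding with 10 mM 5-HT.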
# [17] = molecular target: 5-hydroxytryptamine receptor 7 (Homo sapiens, UniProt P34969); experiment: Displacement of [3H]-5-CT from human recombinant 5-HT7 receptor expressed in CHO-K1 cells after 120 mins; format: cell-based
# Chain of 5-hydroxytryptamine receptor 7 (P34969 whole entry): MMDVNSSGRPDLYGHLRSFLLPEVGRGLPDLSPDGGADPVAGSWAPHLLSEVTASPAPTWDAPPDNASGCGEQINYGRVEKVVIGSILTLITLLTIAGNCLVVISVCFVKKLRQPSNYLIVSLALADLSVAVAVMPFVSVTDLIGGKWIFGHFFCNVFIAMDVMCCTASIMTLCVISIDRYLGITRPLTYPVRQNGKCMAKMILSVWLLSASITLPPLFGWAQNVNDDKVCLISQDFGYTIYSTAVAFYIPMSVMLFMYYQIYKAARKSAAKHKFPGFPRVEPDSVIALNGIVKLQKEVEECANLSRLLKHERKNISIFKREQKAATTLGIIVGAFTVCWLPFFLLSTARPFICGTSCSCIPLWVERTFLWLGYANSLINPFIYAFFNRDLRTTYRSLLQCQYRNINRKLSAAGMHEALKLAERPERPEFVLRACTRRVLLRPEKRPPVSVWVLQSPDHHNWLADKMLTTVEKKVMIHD
Structure (SMILES),Ratio Ki [11],pKi [12],pKi [13],also measured
COc1cc2c(cc1OC)CN(CCCN1CCc3c(OCC[18F])cccc3C1=O)CC2,–,–,–,Drug uptake (Bone): Not Active; Drug uptake (Cerebellum [1]): Not Active; Drug uptake [2]: Not Active; Drug uptake (Cerebral cortex [3]): Not Active; Drug uptake (Cerebellum [4]): Active; Drug uptake [5]: Active; Drug uptake (Cerebral cortex [6]): Active; Drug uptake (Brain [7]): Not Active; Drug uptake (Brain [8]): Not Active; Drug uptake (Cerebellum [9]): Active; Drug uptake (Cerebral cortex [10]): Active; Drug uptake (Hippocampus): Active
COc1ccc2c(c1)CCN(CCCN1CCc3cc(OC)c(OC)cc3C1)C2=O,70,8.24,6.40,–
COc1cc2c(cc1OC)CN(CCCN1CCc3c(OC)cccc3C1=O)CC2,574,8.37,5.61,–
COc1cc2c(cc1OC)CN(CCCN1CCc3cc(F)ccc3C1=O)CC2,87,8.45,6.51,–
COc1cc2c(cc1OC)CN(CCCN1CCc3cccc(OC)c3C1=O)CC2,101,7.79,5.79,–
COc1cc2c(cc1OC)CN(CCCN1CCc3cc(OC)c(OC)cc3C1=O)CC2,127,7.70,5.59,–
COc1cc2c(cc1OC)CN(CCCN1CCc3c(OCCF)cccc3C1=O)CC2,330,8.03,5.51,Ratio (Caco-2): 2.58; pEC50 [14]: 5.30; Ki [15]: 764 nM; pKi [16]: < 6.00; pKi [17]: < 6.00
COc1cc2c(cc1OC)CN(CC/C=C1\CCCc3c(OC)cccc31)CC2,–,–,–,pEC50 [14]: 5.96
